The source made the active and inactive calls. The rule behind the calls is not given here.
Columns and labels:
[1] = test system: Rattus norvegicus; experiment: Compound was tested in schedule induced polydipsia in rats expressed as %maximum suppression at minimum effective dose of 30 mg/kg intraperitoneally; assay type: functional; settings: route intraperitoneal
[2] = biological target: 5-hydroxytryptamine receptor 2A (Homo sapiens, UniProt P28223); experiment: Binding affinity against human 5-hydroxytryptamine 2A receptor using displacement of [3H]5-HT
[3] = biological target: T1, 5-hydroxytryptamine receptor 2C (Homo sapiens, UniProt P28335); experiment: Binding affinity against human 5-hydroxytryptamine 2C receptor using displacement of [3H]DOB
T1 sequence (P28335 whole entry): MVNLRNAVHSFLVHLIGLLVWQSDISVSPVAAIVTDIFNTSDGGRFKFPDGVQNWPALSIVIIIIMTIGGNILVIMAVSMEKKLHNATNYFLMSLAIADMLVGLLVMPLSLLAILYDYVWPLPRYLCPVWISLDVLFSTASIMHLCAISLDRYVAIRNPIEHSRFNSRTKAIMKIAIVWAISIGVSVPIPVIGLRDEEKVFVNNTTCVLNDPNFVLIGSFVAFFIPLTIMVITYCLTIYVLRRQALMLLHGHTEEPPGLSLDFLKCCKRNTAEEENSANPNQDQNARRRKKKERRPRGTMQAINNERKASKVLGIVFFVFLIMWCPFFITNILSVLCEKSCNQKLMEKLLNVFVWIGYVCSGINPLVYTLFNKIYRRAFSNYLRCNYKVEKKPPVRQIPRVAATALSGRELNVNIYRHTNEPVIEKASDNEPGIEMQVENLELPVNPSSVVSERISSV

[4] = biological target: T2, 5-hydroxytryptamine receptor 2C (Rattus norvegicus) (UniProt P08909); experiment: Intrinsic 5-HT 2c receptor activity as induced IP3 turnover in vitro in rat choroid plexus; assay type: functional, tissue-based
T2 sequence (whole entry): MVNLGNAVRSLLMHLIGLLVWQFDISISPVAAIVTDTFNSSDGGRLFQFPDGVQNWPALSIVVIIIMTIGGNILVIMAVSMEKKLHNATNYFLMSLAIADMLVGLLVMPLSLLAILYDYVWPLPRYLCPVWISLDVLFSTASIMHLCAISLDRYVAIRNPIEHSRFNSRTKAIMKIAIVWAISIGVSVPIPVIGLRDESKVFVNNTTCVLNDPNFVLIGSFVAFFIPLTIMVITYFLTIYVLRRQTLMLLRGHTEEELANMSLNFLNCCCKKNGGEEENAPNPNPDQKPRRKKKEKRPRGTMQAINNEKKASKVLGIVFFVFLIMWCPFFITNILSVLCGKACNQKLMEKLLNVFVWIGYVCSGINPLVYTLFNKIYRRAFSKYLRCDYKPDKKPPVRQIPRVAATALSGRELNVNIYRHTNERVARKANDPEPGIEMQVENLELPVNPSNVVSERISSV
In short: (§1)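 Rat choroid plexus preloaded with [³H]myoinositol for 1 h at 37 °C in oxygenated Krebs. LiCl 10 mM and pargyline 10 µM added, then compound 10 min later. Six concentrations, top 0.1 mM, incubated 0.5 h at 37 °C. Stopped with HClO₄/EDTA, then IP₃ isolated. Three measures per point. Intrinsic activity is the maximum relative to 10 µM 5HT.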

[5] = biological target: T2, 5-hydroxytryptamine receptor 2C (Rattus norvegicus); experiment: Induction of penile erection in rats following p.o. administration, indicative of 5-HT 2c receptor activation; assay type: functional, organism-based
In short: (§2)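 Male erection counts in RORO rats, 8 per dose, over 45 min. Drug is given in 0.3% Tween-80 in saline, sc at 5 mL/kg or orally at 10 mL/kg. Vehicle controls are included, and doses are expressed as salt weight. ED₅₀ by probit analysis, or the approximate dose at which half the rats respond.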

[6] = biological target: T2, 5-hydroxytryptamine receptor 2C (Rattus norvegicus); experiment: Induction of penile erection in rats after subcutaneous administration, indicative of 5-HT 2c receptor activation; assay type: functional, organism-based; in short: as §2
[7] = biological target: T3, 5-hydroxytryptamine receptor 2C (Rattus norvegicus, UniProt P08909); experiment: Efficacy (pEC50) was evaluated for 5-HT2C receptor-mediated stimulation of IP3 formation in vitro in choroid plexus of the rat; assay type: functional, tissue-based; in short: as §1
T3 sequence (P08909 whole entry): T2 sequence (whole entry)

[8] = biological target: T2, 5-hydroxytryptamine receptor 2C (Rattus norvegicus); experiment: The compound was tested for induction of penile erection in rats after peroral administration; Inactive; assay type: functional, organism-based; in short: as §2
[9] = test system: Rattus norvegicus; experiment: Compound was tested in schedule induced polydipsia in rats expressed as %maximum suppression at minimum effective dose of 10 mg/kg intraperitoneally; assay type: functional; settings: route intraperitoneal
[10] = test system: Rattus norvegicus; experiment: Compound was tested in schedule induced polydipsia in rats expressed as %maximum suppression at minimum effective dose of 3 mg/kg intraperitoneally; assay type: functional; settings: route intraperitoneal
[11] = biological target: T2, 5-hydroxytryptamine receptor 2C (Rattus norvegicus); experiment: Efficacy (pEC50) was evaluated for 5-HT2C receptor-mediated stimulation of IP3 formation in vitro in choroid plexus of the rat; inactive; assay type: functional, tissue-based; in short: as §1
[12] = test system: Rattus norvegicus; experiment: Compound was tested in schedule induced polydipsia in rats expressed as %maximum suppression at minimum effective dose of 1 mg/kg intraperitoneally; assay type: functional; settings: route intraperitoneal

Chain of 5-hydroxytryptamine receptor 2A (P28223 whole entry): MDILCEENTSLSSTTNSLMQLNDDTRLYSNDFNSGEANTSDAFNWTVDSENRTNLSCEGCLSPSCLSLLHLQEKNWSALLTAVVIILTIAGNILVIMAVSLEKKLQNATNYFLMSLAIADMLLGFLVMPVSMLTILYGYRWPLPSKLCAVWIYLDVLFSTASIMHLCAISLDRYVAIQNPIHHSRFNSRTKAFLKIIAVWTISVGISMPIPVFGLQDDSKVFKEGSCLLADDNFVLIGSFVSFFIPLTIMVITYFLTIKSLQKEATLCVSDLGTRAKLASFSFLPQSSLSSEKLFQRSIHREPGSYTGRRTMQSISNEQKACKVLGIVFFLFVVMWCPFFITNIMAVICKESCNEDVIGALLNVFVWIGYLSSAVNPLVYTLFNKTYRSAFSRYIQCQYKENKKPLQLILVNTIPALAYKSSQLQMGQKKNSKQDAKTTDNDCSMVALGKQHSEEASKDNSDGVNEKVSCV

Structure (SMILES)	Max suppression [1]	Ki [2]	Ki [3]	Efficacy [4]	ED50 [5]	ED50 [6]	EC50 [7]	ED50 [8]	Max suppression [9]	Max suppression [10]	Log EC50 [11]	Max suppression [12]
CNCCC(Oc1ccc(C(F)(F)F)cc1)c1ccccc1 (stereo not given) [FLUOXETINE]	-11%											
COc1ccc2c(c1)-c1c(ccn1C[C@@H](C)N)C2		126 nM	3.98 nM	0.8	> 30 mg/kg	2 mg/kg	7940 nM					
C[C@@H](N)Cn1ccc2c(Cl)c(F)ccc21		10 nM	1.26 nM	0.9		3.3 mg/kg	794 nM	inactive				
Cc1ccc2c(c1)-c1c(ccn1CC(C)N)C2(C)C (stereo not given)		100 nM	3.16 nM	1	10 mg/kg	0.9 mg/kg	200 nM		-76%			
C[C@@H](N)Cn1ccc2cc(F)c(Cl)cc21		79.4 nM	10 nM	1	> 30 mg/kg	2.1 mg/kg	3160 nM					
CC(N)Cn1ccc2cc(Cl)c(F)cc21 (stereo not given)		39.8 nM	2 nM	1	15 mg/kg	1 mg/kg	398 nM			-88%		
C[C@H](N)Cn1ccc2cc(F)c(F)cc21		100 nM	1 nM	1	10 mg/kg	0.3 mg/kg	200 nM			-73%		
CC(N)Cn1ccc2c1-c1cc(Cl)ccc1C2 (stereo not given)		200 nM	3.98 nM	0.8	> 30 mg/kg	2.7 mg/kg	2510 nM					
COc1cccc2c1Cc1ccn(CC(C)N)c1-2 (stereo not given)		3160 nM	100 nM			> 10 mg/kg					inactive	
C[C@H](N)Cn1ccc2c(Cl)c(F)ccc21		39.8 nM	1.26 nM	1	> 30 mg/kg	2.7 mg/kg	316 nM			-97%		
CC(N)Cc1c[nH]c2ccc(F)cc12 (stereo not given)		63.1 nM	10 nM	0.9	9.9 mg/kg	0.8 mg/kg	158 nM					-96%
CC(N)Cn1ccc2ccc(F)cc21 (stereo not given)		251 nM	3.98 nM	1	> 30 mg/kg	0.3 mg/kg	631 nM					
COc1ccc2c(c1)-c1c(ccn1CC(C)N)C2 (stereo not given)		126 nM	1 nM	1	11 mg/kg	0.6 mg/kg	398 nM		-79%			
C[C@H](N)Cn1ccc2cc(F)c(Cl)cc21		31.6 nM	1.26 nM	1	5.5 mg/kg	0.5 mg/kg	200 nM		-90%			
CC(N)Cn1ccc2cc(Cl)ccc21 (stereo not given)		200 nM	7.94 nM	0.9	> 30 mg/kg	2.3 mg/kg	2000 nM					
COc1ccc2c(ccn2CC(C)N)c1 (stereo not given)			794 nM	0.3		> 10 mg/kg	10000 nM					

Structure (SMILES)	Max suppression [1]	Ki [2]	Ki [3]	Efficacy [4]	ED50 [5]	ED50 [6]	EC50 [7]	ED50 [8]	Max suppression [9]	Max suppression [10]	Log EC50 [11]	Max suppression [12]
CC(N)Cn1ccc2c1-c1cc(F)ccc1C2(C)C (stereo not given)		31.6 nM	5.01 nM	1	> 30 mg/kg	2.7 mg/kg	200 nM					
Cc1ccc2ccn(CC(C)N)c2c1 (stereo not given)		794 nM	15.8 nM	0.9	> 30 mg/kg	3.3 mg/kg	7940 nM					
C[C@@H](N)Cn1ccc2cc(F)c(F)cc21		100 nM	3.98 nM	1	30 mg/kg	2.7 mg/kg	126 nM					
CC(N)Cn1ccc2c1-c1cc(F)ccc1C2 (stereo not given)		200 nM	3.16 nM	1	> 30 mg/kg	1.5 mg/kg	631 nM					
COc1ccc2c(c1)-c1c(ccn1CC(C)N)C2(C)C (stereo not given)		10 nM	0.398 nM	1	10 mg/kg	0.5 mg/kg	100 nM					-75%
CC(N)Cn1ccc2c1-c1cc(Br)ccc1C2 (stereo not given)		100 nM	3.98 nM	1		> 10 mg/kg	2510 nM					
Cc1ccc2c(ccn2CC(C)N)c1 (stereo not given)		794 nM	63.1 nM	0.9		> 10 mg/kg	2510 nM					
CC(N)Cn1ccc2c(F)cccc21 (stereo not given)		158 nM	7.94 nM	0.7		> 10 mg/kg	1260 nM					
CC(N)Cn1ccc2cc(F)ccc21 (stereo not given)		158 nM	6.31 nM	1	2.7 mg/kg	1 mg/kg	1580 nM			-97%		
Cc1cccc2c1ccn2CC(C)N (stereo not given)		100 nM	6.31 nM	0.6	> 30 mg/kg	3.2 mg/kg	2510 nM					
COc1ccc2c(c1)Cc1ccn(CC(C)N)c1-2 (stereo not given)		398 nM	12.6 nM	1		> 10 mg/kg	2000 nM					
Cc1ccc2c(c1)-c1c(ccn1CC(C)N)C2 (stereo not given)		63.1 nM	7.94 nM	1		> 10 mg/kg	501 nM					
COc1ccc2c(c1)-c1c(ccn1C[C@H](C)N)C2		126 nM	1 nM	1	10 mg/kg	1.2 mg/kg	251 nM					-97%
COc1cccc2c1ccn2CC(C)N (stereo not given)			126 nM	0.3		> 10 mg/kg	12600 nM					
COc1cccc2c1-c1c(ccn1CC(C)N)C2 (stereo not given)		398 nM	12.6 nM	0.7		> 10 mg/kg	6310 nM					
CC(N)Cn1ccc2cc(Br)ccc21 (stereo not given)		158 nM	3.98 nM	0.8	> 30 mg/kg	4 mg/kg	2000 nM					

— ChEMBL document CHEMBL1130391, “Novel agonists of 5HT2C receptors. Synthesis and biological evaluation of substituted 2-(indol-1-yl)-1-methylethylamines and 2-(indeno[1,2-b]pyrrol-1-yl)-1-methylethylamines. Improved therapeutics for obsessive compulsive disorder” (J Med Chem, 1997)
